# Results from ChEMBL document CHEMBL3826935, “Synthesis and Pharmacology of (Pyridin-2-yl)methanol Derivatives as Novel and Selective Transient Receptor Potential Vanilloid 3 Antagonists” (J Med Chem, 2016).
# Assays:
# [1] = target: T1, Nuclear receptor subfamily 1 group I member 2 (Homo sapiens, UniProt O75469); assay: Activation of human PXR; type: ADME; details: human
# T1 sequence (O75469 whole entry): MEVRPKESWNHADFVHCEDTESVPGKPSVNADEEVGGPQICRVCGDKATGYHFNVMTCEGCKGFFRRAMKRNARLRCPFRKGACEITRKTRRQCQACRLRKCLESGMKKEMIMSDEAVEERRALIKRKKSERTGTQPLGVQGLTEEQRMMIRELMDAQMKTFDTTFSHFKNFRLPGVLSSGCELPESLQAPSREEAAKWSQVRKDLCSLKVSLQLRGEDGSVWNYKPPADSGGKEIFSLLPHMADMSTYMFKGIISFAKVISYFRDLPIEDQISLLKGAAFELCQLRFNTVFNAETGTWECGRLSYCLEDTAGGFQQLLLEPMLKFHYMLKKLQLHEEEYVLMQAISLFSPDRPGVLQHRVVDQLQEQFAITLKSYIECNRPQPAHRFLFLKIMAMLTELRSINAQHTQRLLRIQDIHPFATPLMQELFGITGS
# [2] = Oral bioavailability in rat at 2 mg/kg; type: ADME, organism-based; details: in vivo
# Summary of the method: (§1)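 Rat pharmacokinetics: iv dose 1 mg/kg; po dose 1 or 2 mg/kg depending on compound. AUC taken over 0–8 h. Unbound parameters calculated using plasma free fraction.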
# [3] = target: Sodium channel protein type 9 subunit alpha (Homo sapiens) (UniProt Q15858); assay: Binding affinity to Nav1.7 (unknown origin) at 10 uM
# Summary of the method: (§2)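 Selectivity screen at 10 µM across CEREP and internal target panels. Readout is percent binding, with 50% as the threshold.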
# [4] = system: Rattus norvegicus; assay: Toxicity in sciatic nerve ligation Sprague-Dawley rat model of neuropathic pain assessed as behavioral changes at 10 to 100 mg/kg, po; type: organism-based; details: in vivo
# [5] = system: Rattus norvegicus; assay: Antiallodynic activity in po dosed chronic constriction injury Sprague-Dawley rat model of neuropathic pain assessed as attenuation of mechanical allodynia induced by von Frey hair stimulation to the ipsilateral hind paw; type: functional, organism-based
# Summary of the method: (§3)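 Rat neuropathic pain models dosed orally. Mechanical allodynia measured by von Frey stimulation of the injured ipsilateral paw, with a 15 g threshold taken as maximal possible effect and results expressed as %MPE. Vehicle 10% DMSO in PEG; n = 6 per group.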
# [6] = target: T2, Transient receptor potential cation channel subfamily V member 3 (Homo sapiens) (UniProt Q8NET8); assay: Binding affinity to TRPV3 (unknown origin) at 10 uM
# T2 sequence (whole entry): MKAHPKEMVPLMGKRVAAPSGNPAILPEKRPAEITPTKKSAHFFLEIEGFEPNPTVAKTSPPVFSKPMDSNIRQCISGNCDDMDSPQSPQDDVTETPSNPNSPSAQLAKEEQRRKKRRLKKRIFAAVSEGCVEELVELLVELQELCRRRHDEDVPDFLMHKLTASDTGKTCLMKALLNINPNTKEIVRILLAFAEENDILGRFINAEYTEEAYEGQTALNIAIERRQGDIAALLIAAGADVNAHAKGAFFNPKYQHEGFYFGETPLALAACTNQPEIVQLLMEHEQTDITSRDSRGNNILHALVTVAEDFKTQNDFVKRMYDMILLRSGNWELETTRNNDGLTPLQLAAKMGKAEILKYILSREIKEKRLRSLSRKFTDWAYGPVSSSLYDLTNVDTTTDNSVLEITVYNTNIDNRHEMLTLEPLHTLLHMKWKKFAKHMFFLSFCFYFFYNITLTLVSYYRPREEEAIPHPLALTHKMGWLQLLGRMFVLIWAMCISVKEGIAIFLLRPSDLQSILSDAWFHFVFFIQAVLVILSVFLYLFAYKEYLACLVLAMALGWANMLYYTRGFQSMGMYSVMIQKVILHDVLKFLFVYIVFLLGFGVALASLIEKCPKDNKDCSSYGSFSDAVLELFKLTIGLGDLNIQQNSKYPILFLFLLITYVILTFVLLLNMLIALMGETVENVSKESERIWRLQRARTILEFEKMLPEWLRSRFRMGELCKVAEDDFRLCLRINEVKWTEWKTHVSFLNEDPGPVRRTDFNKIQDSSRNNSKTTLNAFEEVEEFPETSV
# [7] = system: Rattus norvegicus; assay: Unbound AUC(0 to 8 hrs) in rat at 2 mg/kg, po; type: ADME, organism-based; details: in vivo; summary of the method: as §1
# [8] = Half life in rat at 1 mg/kg, iv; type: ADME, organism-based; details: in vivo; summary of the method: as §1
# [9] = system: Liver microsome; assay: Unbound intrinsic clearance in rat liver microsomes after 5 hrs by LC-MS/MS analysis; type: ADME
# Summary of the method: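 Microsomal stability run in an automated high-throughput plate format. Intrinsic clearance corrected for nonspecific microsomal binding using measured unbound fraction (fu,mic), reported as unbound Clint in L/h/kg.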
# [10] = target: Voltage-dependent N-type calcium channel subunit alpha-1B (Homo sapiens) (UniProt Q00975); assay: Binding affinity to Cav2.2 (unknown origin) at 10 uM; summary of the method: as §2
# [11] = organism: Rattus norvegicus; assay: Cardiotoxicity in rat assessed as increase in cardiac contractility at plasma concentration of 4.7 ug/ml; type: toxicity, organism-based
# [12] = system: Rattus norvegicus; assay: Toxicity in chronic constriction injury Sprague-Dawley rat model of neuropathic pain assessed as behavioral changes at 10 to 100 mg/kg, po; type: organism-based; details: in vivo
# [13] = target: T3, Transient receptor potential cation channel subfamily V member 3 (Homo sapiens, UniProt Q8NET8); assay: Antagonist activity at human TRPV3 expressed in recombinant HEK293 cells assessed as inhibition of 2-APB induced currents by patch-clamp electrophysiological assay; type: cell-based
# T3 sequence (Q8NET8 whole entry): T2 sequence (whole entry)
# [14] = system: Rattus norvegicus; assay: Antiallodynic activity in po dosed sciatic nerve ligation Sprague-Dawley rat model of neuropathic pain assessed as attenuation of mechanical allodynia induced by von Frey hair stimulation to the ipsilateral hind paw; type: functional, organism-based; summary of the method: as §3
# [15] = target: Transient receptor potential cation channel subfamily V member 1 (Homo sapiens) (UniProt Q8NER1); assay: Binding affinity to TRPV1 (unknown origin) at 10 uM; summary of the method: as §2
# [16] = target: Voltage-gated inwardly rectifying potassium channel KCNH2 (Homo sapiens, UniProt Q12809); assay: Binding affinity to human ERG at 10 uM; summary of the method: as §2
# [17] = Fraction unbound in human plasma; type: ADME, cell-free
# [18] = target: Sodium channel protein type 10 subunit alpha (Homo sapiens) (UniProt Q9Y5Y9); assay: Binding affinity to Nav1.8 (unknown origin) at 10 uM; summary of the method: as §2
# [19] = target: Sodium channel protein type 5 subunit alpha (Homo sapiens, UniProt Q14524); assay: Binding affinity to Nav1.5 (unknown origin) at 10 uM; summary of the method: as §2
# [20] = organism: Rattus norvegicus; assay: Cardiotoxicity in rat assessed as increase in mean arterial pressure; type: toxicity, organism-based, Artery; details: in vivo
# [21] = target: T2, Transient receptor potential cation channel subfamily V member 3 (Homo sapiens); assay: (§4) Antagonist activity at human TRPV3 expressed in recombinant HEK293 cells assessed as inhibition of 2-APB induced calcium flux by FLIPR analysis; type: cell-based
# Summary of the method: (§5)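 HEK293 cells stably expressing human TRPV3 (I25V variant), plated the day before in DMEM + 10% FBS at 37 °C, 5% CO2. Calcium 4 dye loaded in Ca/Mg-free HEPES D-PBS pH 7.4 for 1–2 h at room temperature. Compound dilutions added with 3 min baseline, then 2-APB at 60 µM final; Ca2+ flux read 3 min on FLIPR. Kb from at least duplicates, averaged across independent runs.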
# [22] = target: T3, Transient receptor potential cation channel subfamily V member 3; assay: as §4; type: cell-based; summary of the method: as §5
# [23] = Volume of distribution at steady state in rat at 1 mg/kg, iv or 2 mg/kg, po; type: ADME, organism-based; details: in vivo, read-out: Vdss; summary of the method: as §1
# Chain of Sodium channel protein type 5 subunit alpha (Q14524 whole entry): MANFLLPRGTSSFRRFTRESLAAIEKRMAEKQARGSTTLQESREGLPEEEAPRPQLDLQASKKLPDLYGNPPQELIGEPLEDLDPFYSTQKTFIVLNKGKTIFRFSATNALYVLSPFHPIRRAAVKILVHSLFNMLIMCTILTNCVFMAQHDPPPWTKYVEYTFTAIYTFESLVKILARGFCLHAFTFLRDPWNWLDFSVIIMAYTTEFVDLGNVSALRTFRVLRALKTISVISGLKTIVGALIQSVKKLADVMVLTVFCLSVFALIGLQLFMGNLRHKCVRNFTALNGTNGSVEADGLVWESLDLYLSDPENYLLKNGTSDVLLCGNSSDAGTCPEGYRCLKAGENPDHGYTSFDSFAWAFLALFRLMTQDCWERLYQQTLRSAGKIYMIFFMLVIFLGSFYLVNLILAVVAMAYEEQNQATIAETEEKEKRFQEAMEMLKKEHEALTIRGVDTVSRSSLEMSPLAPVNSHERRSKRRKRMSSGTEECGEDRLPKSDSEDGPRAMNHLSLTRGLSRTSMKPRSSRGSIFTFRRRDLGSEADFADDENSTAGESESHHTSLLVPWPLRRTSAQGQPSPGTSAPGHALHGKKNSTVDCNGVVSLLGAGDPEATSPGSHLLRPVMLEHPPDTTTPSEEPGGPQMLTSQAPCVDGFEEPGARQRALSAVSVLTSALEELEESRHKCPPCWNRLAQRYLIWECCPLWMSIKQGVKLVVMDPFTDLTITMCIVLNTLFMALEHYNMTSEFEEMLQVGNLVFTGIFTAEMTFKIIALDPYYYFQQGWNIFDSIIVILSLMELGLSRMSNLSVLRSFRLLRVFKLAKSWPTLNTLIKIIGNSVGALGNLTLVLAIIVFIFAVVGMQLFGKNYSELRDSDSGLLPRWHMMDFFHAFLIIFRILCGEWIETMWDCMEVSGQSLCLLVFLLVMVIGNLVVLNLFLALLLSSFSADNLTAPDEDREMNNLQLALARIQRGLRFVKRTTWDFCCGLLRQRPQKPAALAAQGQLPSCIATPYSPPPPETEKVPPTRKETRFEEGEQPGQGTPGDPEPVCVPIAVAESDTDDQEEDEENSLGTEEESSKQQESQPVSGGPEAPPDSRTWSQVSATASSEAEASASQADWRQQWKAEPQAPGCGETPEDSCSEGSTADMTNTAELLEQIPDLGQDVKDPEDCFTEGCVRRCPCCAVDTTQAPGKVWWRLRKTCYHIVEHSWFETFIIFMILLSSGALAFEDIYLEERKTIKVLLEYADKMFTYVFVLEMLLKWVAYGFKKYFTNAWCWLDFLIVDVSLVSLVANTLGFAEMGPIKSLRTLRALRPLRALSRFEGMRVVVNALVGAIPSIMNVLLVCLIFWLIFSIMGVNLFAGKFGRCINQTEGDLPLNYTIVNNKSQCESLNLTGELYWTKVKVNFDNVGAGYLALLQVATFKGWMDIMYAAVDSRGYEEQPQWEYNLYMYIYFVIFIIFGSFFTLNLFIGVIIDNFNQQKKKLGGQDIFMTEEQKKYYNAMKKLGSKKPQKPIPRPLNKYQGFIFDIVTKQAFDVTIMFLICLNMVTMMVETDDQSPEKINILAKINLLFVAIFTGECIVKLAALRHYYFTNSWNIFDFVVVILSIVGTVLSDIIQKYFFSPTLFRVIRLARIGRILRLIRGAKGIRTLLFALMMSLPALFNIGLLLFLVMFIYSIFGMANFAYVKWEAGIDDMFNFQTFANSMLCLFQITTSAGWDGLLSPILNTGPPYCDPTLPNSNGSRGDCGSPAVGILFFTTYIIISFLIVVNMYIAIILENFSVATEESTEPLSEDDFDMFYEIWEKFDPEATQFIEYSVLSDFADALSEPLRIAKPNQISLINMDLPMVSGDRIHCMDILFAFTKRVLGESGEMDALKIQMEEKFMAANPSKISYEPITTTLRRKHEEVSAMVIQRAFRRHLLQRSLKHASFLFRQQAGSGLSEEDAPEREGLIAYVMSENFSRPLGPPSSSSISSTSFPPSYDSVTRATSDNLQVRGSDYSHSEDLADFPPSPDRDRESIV
# Chain of Sodium channel protein type 9 subunit alpha (Homo sapiens) (Q15858 whole entry, looked up): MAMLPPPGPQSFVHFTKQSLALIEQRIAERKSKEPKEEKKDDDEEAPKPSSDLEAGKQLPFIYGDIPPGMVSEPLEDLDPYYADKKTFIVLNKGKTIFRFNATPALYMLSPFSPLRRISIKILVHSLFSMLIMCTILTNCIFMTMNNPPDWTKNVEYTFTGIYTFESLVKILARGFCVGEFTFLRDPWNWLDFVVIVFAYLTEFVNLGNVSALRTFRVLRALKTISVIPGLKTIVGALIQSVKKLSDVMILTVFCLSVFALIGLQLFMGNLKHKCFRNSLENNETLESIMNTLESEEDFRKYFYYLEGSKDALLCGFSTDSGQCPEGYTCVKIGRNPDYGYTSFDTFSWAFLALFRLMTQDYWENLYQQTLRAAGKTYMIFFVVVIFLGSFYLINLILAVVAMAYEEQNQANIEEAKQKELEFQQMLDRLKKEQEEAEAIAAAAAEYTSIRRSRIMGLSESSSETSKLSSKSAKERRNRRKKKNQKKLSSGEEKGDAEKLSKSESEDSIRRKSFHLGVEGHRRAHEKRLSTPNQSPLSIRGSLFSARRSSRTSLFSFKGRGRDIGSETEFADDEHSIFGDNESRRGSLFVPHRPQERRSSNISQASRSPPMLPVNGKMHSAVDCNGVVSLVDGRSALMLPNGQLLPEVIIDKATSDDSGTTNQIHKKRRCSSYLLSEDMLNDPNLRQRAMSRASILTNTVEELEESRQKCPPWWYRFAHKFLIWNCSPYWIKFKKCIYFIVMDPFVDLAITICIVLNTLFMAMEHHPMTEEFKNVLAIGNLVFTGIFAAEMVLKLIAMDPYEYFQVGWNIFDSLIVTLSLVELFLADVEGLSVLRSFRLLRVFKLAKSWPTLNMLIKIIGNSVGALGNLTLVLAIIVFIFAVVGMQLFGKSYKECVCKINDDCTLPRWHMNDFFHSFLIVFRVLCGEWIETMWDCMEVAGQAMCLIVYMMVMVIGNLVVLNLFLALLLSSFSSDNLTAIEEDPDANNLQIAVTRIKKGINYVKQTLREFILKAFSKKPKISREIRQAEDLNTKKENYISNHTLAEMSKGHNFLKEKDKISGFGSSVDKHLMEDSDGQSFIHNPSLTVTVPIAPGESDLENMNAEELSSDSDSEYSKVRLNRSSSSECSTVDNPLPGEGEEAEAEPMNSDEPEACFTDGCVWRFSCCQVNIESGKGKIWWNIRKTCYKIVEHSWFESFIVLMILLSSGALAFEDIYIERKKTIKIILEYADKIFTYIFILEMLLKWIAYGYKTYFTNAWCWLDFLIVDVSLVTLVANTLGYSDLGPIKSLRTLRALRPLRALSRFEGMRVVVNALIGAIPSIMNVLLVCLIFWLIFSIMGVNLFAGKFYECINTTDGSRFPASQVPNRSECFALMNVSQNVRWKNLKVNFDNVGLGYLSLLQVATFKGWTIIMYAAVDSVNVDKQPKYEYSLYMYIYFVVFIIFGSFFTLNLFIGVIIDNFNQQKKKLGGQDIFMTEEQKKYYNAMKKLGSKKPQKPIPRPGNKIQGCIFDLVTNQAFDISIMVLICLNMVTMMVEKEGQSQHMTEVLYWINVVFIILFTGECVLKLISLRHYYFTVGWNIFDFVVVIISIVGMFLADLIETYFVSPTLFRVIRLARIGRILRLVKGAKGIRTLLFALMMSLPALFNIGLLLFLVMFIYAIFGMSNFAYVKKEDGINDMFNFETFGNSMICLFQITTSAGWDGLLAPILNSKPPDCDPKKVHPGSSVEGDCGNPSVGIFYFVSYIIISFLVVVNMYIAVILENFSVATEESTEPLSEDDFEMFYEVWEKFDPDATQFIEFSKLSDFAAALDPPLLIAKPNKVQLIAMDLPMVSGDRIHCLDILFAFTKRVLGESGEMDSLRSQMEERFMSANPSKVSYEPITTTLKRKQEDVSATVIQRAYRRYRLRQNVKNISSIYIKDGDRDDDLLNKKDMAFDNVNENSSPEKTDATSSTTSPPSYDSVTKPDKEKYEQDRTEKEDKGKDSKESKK
# Chain of Transient receptor potential cation channel subfamily V member 1 (Homo sapiens) (Q8NER1 whole entry): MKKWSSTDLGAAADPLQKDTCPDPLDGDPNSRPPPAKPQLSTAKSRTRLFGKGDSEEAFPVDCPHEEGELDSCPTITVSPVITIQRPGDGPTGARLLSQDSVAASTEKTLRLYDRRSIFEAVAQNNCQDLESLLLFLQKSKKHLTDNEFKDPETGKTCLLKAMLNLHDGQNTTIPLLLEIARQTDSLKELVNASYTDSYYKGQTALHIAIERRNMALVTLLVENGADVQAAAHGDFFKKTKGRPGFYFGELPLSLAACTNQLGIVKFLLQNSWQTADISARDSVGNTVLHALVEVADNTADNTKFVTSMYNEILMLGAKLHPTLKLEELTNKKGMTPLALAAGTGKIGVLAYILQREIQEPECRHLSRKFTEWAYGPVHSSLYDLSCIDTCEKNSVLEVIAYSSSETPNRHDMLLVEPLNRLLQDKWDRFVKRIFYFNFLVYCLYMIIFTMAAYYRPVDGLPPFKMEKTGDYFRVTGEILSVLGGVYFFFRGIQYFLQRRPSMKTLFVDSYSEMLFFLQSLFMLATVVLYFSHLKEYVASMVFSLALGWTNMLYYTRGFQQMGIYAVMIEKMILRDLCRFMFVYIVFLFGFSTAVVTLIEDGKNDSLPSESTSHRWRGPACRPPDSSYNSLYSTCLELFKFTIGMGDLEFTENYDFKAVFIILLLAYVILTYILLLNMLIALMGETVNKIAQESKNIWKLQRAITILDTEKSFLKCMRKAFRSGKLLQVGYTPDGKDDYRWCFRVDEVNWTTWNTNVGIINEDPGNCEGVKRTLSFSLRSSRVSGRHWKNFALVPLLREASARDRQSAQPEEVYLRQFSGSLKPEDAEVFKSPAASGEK
smiles,measurement,setting,value
C[C@]1(O)C[C@](c2cc(C(F)(F)F)ccn2)([C@H](O)c2ccccn2)C1 (mixture of isomers),Activity,[1],Not Active
same,bioavailability,[2],26%
same,Activity,[3],< 50%
same,Activity,[4],Non-toxic
same,Activity,[5],Dose-dependent effect
same,EC50,[5],11 µmol
same,Activity,[6],> 50%
same,fAUC,[7],240 ng·h/mL
same,half-life,[8],30 min
same,CL free,[9],100 mL/min/kg
same,Activity,[10],< 50%
same,Activity,[11],Non-toxic
same,Activity,[12],Non-toxic
same,IC50,[13],380 nM
same,Activity,[14],Dose-dependent effect
same,EC50,[14],11 µmol
same,Activity,[15],< 50%
same,Activity,[16],< 50%
same,fraction unbound,[17],0.89
same,Activity,[18],< 50%
same,Activity,[19],< 50%
same,Activity,[20],Non-toxic
same,Kb,[21],560 nM
same,IC50,[22],930 nM
same,Vd,[23],1.4 L/kg
